The values below come from PubChem BioAssay.

Molecules are shown by their SMILES. A number with no mark means an inactive call. Inconclusive results are not listed. The source made the active and inactive calls.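 Rule for the calls, unless noted: active = viability at or below 27.92% in each of two runs, the all-compound median minus 4 SD; inconclusive = no clear call, values can overlap the other calls; inactive = the rest.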

Experiment [1] is described as follows: S. cerevisiae growth inhibition in permissive medium (OD615), pilot counter-assay for S. cerevisiae lifespan shortening project, permissive growth control (AID 705;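 active = growth inhibition above 25% in both replicates, a cutoff set 3 SD above the mean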). The following applies: OD615, 24 h, at 10 µM, stronger effect = higher value. The method, boiled down: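 Timing: 24 h exposure, 30 °C / Material: Saccharomyces cerevisiae strain carrying genetically modified DeaD replicative-lifespan system / Signal: OD at 615 nm / Compound: 10 µM single dose, 0.25% DMSO / Medium: SC raffinose/galactose permissive medium / Evaluation: reduction in yeast growth (OD615)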

Experiment [2] can be described thus: S. cerevisiae growth inhibition in restrictive medium, OD615, pilot screen, restrictive growth control, yeast lifespan reduction project (AID 706;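 active = growth inhibition above a set limit, 3 SD over mean compound inhibition, in both replicates, cut at about 43% in these data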;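 note: modified DeaD lifespan yeast strain shifted to restrictive glucose medium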). Particulars: OD615, 48 h, at 10 µM, stronger effect = higher value. The method, boiled down:
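System: Engineered S. cerevisiae DeaD strain | Detection: OD615 | Buffer or medium: CSMM-D glucose medium | Doses: 10 µM compound, 0.25% DMSO | Timing: 4 h pre-growth plus 48 h compound exposure, 30 °C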

The nature of experiment [3]: doxorubicin toxicity protection in MRP-1 cells – H69AR cells, CellTiter-Glo, duplicate, MRP-1 activator project, pilot screen (AID 807;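 active = viability increase at or above a cutoff of the median across tested compounds plus 3 SD, cut at about 8.5% in these data, passing the limit was not always enough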;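 note: compound pretreatment 18-22 h then 72 h combined with doxorubicin; 0% = doxorubicin alone and 100% = vehicle without doxorubicin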). The following applies: H69AR viability with doxorubicin, CellTiter-Glo luminescence; at 10 µM; stronger effect = higher value.
Experiment [4] in a line: viability of HCT116 without oncogenic beta-catenin – human colon tumor cells, pilot screen (AID 823;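 active = cell viability at or below a set limit in both duplicate runs, the limit being the all-compound median minus 4 SD, cut at about 23% in these data, passing the limit was not always enough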;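 note: 0% = wells killed by 20 µM Hyamine and 100% = untreated DMSO cell wells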). Particulars: HCT116 beta-catenin knockout viability, CellTiter-Glo, 60 h; at 10 µM; stronger effect = lower value. In general terms: ATP-based viability assays read luminescence as a measure of living cells.
Experiment [5] in a line: viability of PTEN-null HCT116 cells – cell-based, HCT116 clonal line, CellTiter-Glo, pilot screen (AID 824).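 Note: 0% = 20 µM Hyamine control and 100% = vehicle cell control.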 Particulars: HCT116 PTEN-deleted viability, 60 h, at 10 µM, stronger effect = lower value.
Experiment [6] in a line: RAM pathway blockade in budding yeast – dse1pr::URA3 reporter, 5-FOA selection, pilot screen (AID 869;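 active = inhibition over a set limit, the all-compound mean plus 3 SD, in both replicate runs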;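 note: 0% = DMSO wells with no growth and 100% = 10 µM 1-NA-PP1 with full growth; RAM network block rescues cells from 5-FOA so hits raise OD615 growth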). Particulars: S. cerevisiae dse1pr::URA3 5-FOA growth, OD615, 2 d; at 10 µM; stronger effect = higher value; strain carries analog-sensitive mutant Cbk1 kinase.
The nature of experiment [7]: RAM signaling pathway blockade in yeast – S. cerevisiae, Pdr1DBD-CYC8 efflux-inhibited sensitized strain, primary screen (AID 1298;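 active = RAM network inhibition above 8.4% in each of two replicates, 3 SD over the compound average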;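 note: 0% = DMSO untreated cells without growth and 100% = 10 µM 1-NA-PP1 full growth; higher means more yeast growth rescued from 5-FOA killing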). Particulars: S. cerevisiae cbk1-as DSE1-URA3 strain, 5-FOA growth OD615, 2 d; at 50 µM; stronger effect = higher value.

Regarding `COC(=O)c1ccccc1NC(NC(=O)c1ccco1)C(=O)c1ccc(C)cc1` (stereo unspecified), the growth inhibition in experiment [1] is -0.235%; in experiment [2], -5.5%. Further, in experiment [3], the viability increase is -4.41%. In addition, the viability (commonly a read-out of living cells in per cent, often relative to untreated cells) in experiment [4] is 79%; in experiment [5], 70.3%. In addition, in experiment [6], the inhibition (as a rule, the drop in the measured response relative to a control, in per cent) was 4.25%. For the same compound, the RAM network inhibition in experiment [7] was 7.66%.

In the case of `COc1cc(NC(=O)CCCC(=O)OCC(F)(F)C(F)F)nc(OC)n1`, the growth inhibition was -5.42% in experiment [1] and -21.7% in experiment [2]. The viability increase in experiment [3] was -0.22%. The viability in experiment [4] was 102%; in experiment [5], 98.9%. Further, in experiment [6], the inhibition is 1.37%. For the same compound, in experiment [7], the RAM network inhibition is 0.92%.

As to `Cn1nc(-c2ccc(Cl)cc2)c2cc(C(=O)NCCCN3CCOCC3)sc21`, the figures for the growth inhibition in experiment [1] and in experiment [2] were -3.37% and 5.94%, respectively. Further, the viability increase in experiment [3] is -7.82%. Besides, the viability was 4.12% (active) in experiment [4] and 5.19% (active) in experiment [5]. In addition, the inhibition in experiment [6] is -0.235%. The RAM network inhibition in experiment [7] is -0.16%.

As for `CCCCC(CC)C(=O)NCCc1ccc(S(N)(=O)=O)cc1` (stereo unspecified), the results for the growth inhibition in experiment [1] and in experiment [2] were -2.48% and -4.13%, respectively. In addition, the viability increase in experiment [3] was -0.52%. Moreover, the values for the viability in experiment [4] and in experiment [5] were 93.2% and 97.9%, respectively. Further, the inhibition in experiment [6] was 1%. Moreover, in experiment [7], the RAM network inhibition is -0.82%.

Turning to `OCCOCCn1c(-c2ccccc2)nc(=S)c2c1CCCC2`, the growth inhibition in experiment [1] is -3.65%; in experiment [2], 14.6%. In addition, the viability increase in experiment [3] is -0.07%. The figures for the viability in experiment [4] and in experiment [5] were 102% and 106%, respectively. Further, the inhibition in experiment [6] is 0.73%. The RAM network inhibition in experiment [7] is 6.53%.

As to `COc1ccc(NC(=O)[C@H](CCS(C)(=O)=O)N2Cc3ccccc3C2=O)c(OC)c1`, the growth inhibition in experiment [1] is -0.525%; in experiment [2], -0.57%. Besides, the viability increase in experiment [3] is 0.69%. Also, the viability in experiment [4] was 104%; in experiment [5], 100%. For the same compound, in experiment [6], the inhibition was 2.29%. Moreover, the RAM network inhibition in experiment [7] was 1.93%.

For `CCN(C(=O)c1sc(N)c(C#N)c1C)C1CCCCC1`, the growth inhibition was -1.28% in experiment [1] and -0.585% in experiment [2]. The viability increase in experiment [3] is 0.43%. In addition, the viability was 92.1% in experiment [4] and 91.6% in experiment [5]. In addition, in experiment [6], the inhibition is 1.5%. The RAM network inhibition in experiment [7] was 0.01%.

As for `O=C(CN1CCN(Cc2ccccc2Cl)C1=O)NCC1CCCO1` (stereo unspecified), the growth inhibition was 4.72% in experiment [1] and -0.62% in experiment [2]. For the same compound, in experiment [3], the viability increase was -2.68%. For the same compound, the values for the viability in experiment [4] and in experiment [5] were 97.2% and 95.5%, respectively. Moreover, the inhibition in experiment [6] is 0.35%. Besides, the RAM network inhibition in experiment [7] was 1.49%.

With `Cc1cc2oc3c(c(=O)c2cc1C)C(c1ccc(C(C)C)cc1)N(CCCN1CCOCC1)C3=O` (stereo unspecified), the values for the growth inhibition in experiment [1] and in experiment [2] were -7.04% and -2.79%, respectively. The viability increase in experiment [3] was -3.45%. Further, the viability in experiment [4] was 95.8%; in experiment [5], 86.5%. In addition, the inhibition in experiment [6] was 1.31%. For the same compound, the RAM network inhibition in experiment [7] was 4.42%.

In the case of `COc1ccccc1-c1coc2cc(O)cc(O)c2c1=O`, the growth inhibition was 3.81% in experiment [1] and 9.45% in experiment [2]. For the same compound, in experiment [3], the viability increase was 0.63%. For the same compound, the viability in experiment [4] was 93.4%; in experiment [5], 92.6%. For the same compound, in experiment [6], the inhibition was 0.26%. Also, the RAM network inhibition in experiment [7] was 0.05%.

With `COc1cc(NC(=O)C(F)(F)F)cc(OC)c1`, the growth inhibition in experiment [1] is -10.5%; in experiment [2], -13.3%. Besides, the viability increase in experiment [3] is -0.69%. Also, the viability was 98.2% in experiment [4] and 108% in experiment [5]. In addition, in experiment [6], the inhibition is 0.22%. Also, the RAM network inhibition in experiment [7] was 1.3%.

`CCOc1ccc(-n2c(SC(C)C(=O)OC)nc3c(c2=O)SCC3)cc1` (stereo unspecified): the growth inhibition in experiment [1] was -6.67%; in experiment [2], -19.6%. The viability increase in experiment [3] is -1.08%. The figures for the viability in experiment [4] and in experiment [5] were 89.6% and 92.2%, respectively. Further, the inhibition in experiment [6] was 0.355%. Besides, the RAM network inhibition in experiment [7] is 5.59%.

`Cc1nn2cc(-c3ccccc3)nc2s1`: the growth inhibition in experiment [1] was -5.37%; in experiment [2], -7.45%. The viability increase in experiment [3] was -1.05%. Further, the figures for the viability in experiment [4] and in experiment [5] were 93.3% and 91.6%, respectively. Moreover, the inhibition in experiment [6] was 0.575%. In experiment [7], the RAM network inhibition is 4.7%.

Regarding `CCCC(=O)N1CC(=O)Nc2ccc(F)cc2C1c1ccccc1` (stereo unspecified), the growth inhibition is -5.99% in experiment [1] and -15.7% in experiment [2]. The viability increase in experiment [3] is -1.01%. The viability in experiment [4] is 111%; in experiment [5], 92.6%. Also, the inhibition in experiment [6] is 3.18%. Further, in experiment [7], the RAM network inhibition was 3.75%.

Consider `CC(=O)NC1(c2ccccc2)CCN(Cc2nnnn2C(C)(C)C)CC1`, for which the growth inhibition in experiment [1] was -11.8%; in experiment [2], -17.9%. Also, in experiment [3], the viability increase is -0.8%. Further, the viability in experiment [4] was 102%; in experiment [5], 96%. In experiment [6], the inhibition is 3.53%. The RAM network inhibition in experiment [7] was 1.62%.

Take `O=C(CC1c2ccccc2Oc2ccccc21)N1CCN(c2ccccn2)CC1`: the growth inhibition in experiment [1] is -16.3%; in experiment [2] it was -10.3%. In addition, the viability increase in experiment [3] was -3.24%. In addition, the viability in experiment [4] was 71.6%; in experiment [5] it was 70.5%. The inhibition in experiment [6] was 1.08%. Moreover, the RAM network inhibition in experiment [7] was 4.78%.

`Cc1ccccc1C(=O)Nc1ccc2nc3n(c(=O)c2c1)CCC3`: the growth inhibition in experiment [1] was -2.17%; in experiment [2], 0.31%. Moreover, the viability increase in experiment [3] was 0.79%. The viability in experiment [4] is 106%; in experiment [5], 104%. Also, in experiment [6], the inhibition is 0.085%. Besides, the RAM network inhibition in experiment [7] is 4.34%.

With `O=C(Cn1cc2c(n1)CCCC2)N1CCCC1`, the growth inhibition is -1.5% in experiment [1] and 1.53% in experiment [2]. In addition, the viability increase in experiment [3] was 0.07%. Besides, the viability in experiment [4] was 95.5%; in experiment [5] it was 96.6%. In addition, the inhibition in experiment [6] was 1.14%. Besides, in experiment [7], the RAM network inhibition is 4.6%.
